Active and inactive are the calls of the source.
Experiments:
Beta-TC6 = assay: Protection against tunicamycin induced endoplasmic reticulum stress in mouse BetaTC6 cells assessed as increase in cell viability after 72 hrs by MTT assay; type: functional, cell-based
Procedure, shortened: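 βTC6 cells (DMEM, 15% FBS) seeded at 3×10^3/well in 384-well plates with Tm 0.25 µg/mL ± compound or DMSO for 72 h. Viability by CellTiter-Glo (ATP luminescence) or MTT: 3 h with reagent at 37 °C, then 4 h with crystal-dissolving solution, absorbance at 570 nm. 3 replicate wells, 3 experiments.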

INS1 [1] = assay: Reversal of tunicamycin induced PARP cleavage in rat INS-1 cells at 20 uM after 2 to 24 hrs by Western blot analysis; type: functional, cell-based
Procedure, shortened: (§1)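 Western blots of INS-1 cells (8×10^5/60-mm dish) treated with Tm 0.1 µg/mL ± compound 20 µM or DMSO for the indicated times. Lysates with EDTA and phosphatase inhibitors; 20 µg protein on 7% SDS-PAGE, PVDF. Primary antibodies at 1:1000 against ATF4, CHOP, cleaved caspase 3 or PARP; α-tubulin loading control; HRP secondaries. Representative of 3 experiments.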

INS1 [2] = assay: Reversal of tunicamycin-induced suppression of INS1 mRNA levels in rat INS-1 cells at 20 uM after 24 hrs by qRT-PCR method; type: functional, cell-based
Procedure, shortened: (§2)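 INS-1 cells (4×10^5/well, 6-well plates) given Tm 0.1 µg/mL ± compound 20 µM or DMSO for 24 h. INS1, INS2, PDX1 and MafA mRNA measured by qRT-PCR with rat primers. Means of 3 replicate wells, representative of 3 independent experiments; SD.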

INS1 [3] = assay: Reversal of tunicamycin-induced suppression of PDX1 mRNA levels in rat INS-1 cells at 20 uM after 24 hrs by qRT-PCR method; type: functional, cell-based; procedure, shortened: as §2
[4] = target: T1, Cyclic AMP-dependent transcription factor ATF-6 alpha (Rattus norvegicus) (UniProt G3V909); assay: Inhibition of ATF6 in rat INS-1 cells assessed as suppression of tunicamycin induced Bip mRNA levels at 20 uM after 4 to 24 hrs by qRT-PCR method; type: cell-based
T1 sequence (whole entry): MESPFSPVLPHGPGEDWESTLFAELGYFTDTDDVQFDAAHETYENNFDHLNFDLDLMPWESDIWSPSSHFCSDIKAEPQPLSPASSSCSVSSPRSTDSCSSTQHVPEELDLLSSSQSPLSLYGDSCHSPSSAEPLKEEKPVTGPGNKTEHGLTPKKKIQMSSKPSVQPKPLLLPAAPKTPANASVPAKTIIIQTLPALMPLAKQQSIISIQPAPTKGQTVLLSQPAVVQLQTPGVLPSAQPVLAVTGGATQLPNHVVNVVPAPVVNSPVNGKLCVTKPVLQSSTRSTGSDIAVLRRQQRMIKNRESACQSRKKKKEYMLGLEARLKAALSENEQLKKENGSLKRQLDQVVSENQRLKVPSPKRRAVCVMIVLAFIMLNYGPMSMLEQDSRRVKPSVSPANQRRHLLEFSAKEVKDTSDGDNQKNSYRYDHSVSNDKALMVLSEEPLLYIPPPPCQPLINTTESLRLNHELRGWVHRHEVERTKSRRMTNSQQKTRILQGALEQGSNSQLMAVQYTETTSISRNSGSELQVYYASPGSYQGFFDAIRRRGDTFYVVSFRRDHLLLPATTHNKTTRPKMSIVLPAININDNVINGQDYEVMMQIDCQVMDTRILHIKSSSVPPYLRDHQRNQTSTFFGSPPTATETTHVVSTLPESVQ
Procedure, shortened: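 INS-1 cells seeded at 4×10^5/well in 6-well plates, given Tm 0.1 µg/mL ± compound 20 µM or DMSO for the indicated times. Bip or GRP94 mRNA measured by qRT-PCR, expressed as fold-increase over untreated control. Means of 3 replicate wells, representative of 3 independent experiments.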

[5] = target: T2, Eukaryotic translation initiation factor 2-alpha kinase 3 (Rattus norvegicus) (UniProt Q9Z1Z1); assay: Inhibition of PERK pathway in rat INS-1 cells assessed as reduction in tunicamycin induced ATF4 mRNA levels at 20 uM after 2 to 24 hrs by qRT-PCR method; type: cell-based
T2 sequence (whole entry): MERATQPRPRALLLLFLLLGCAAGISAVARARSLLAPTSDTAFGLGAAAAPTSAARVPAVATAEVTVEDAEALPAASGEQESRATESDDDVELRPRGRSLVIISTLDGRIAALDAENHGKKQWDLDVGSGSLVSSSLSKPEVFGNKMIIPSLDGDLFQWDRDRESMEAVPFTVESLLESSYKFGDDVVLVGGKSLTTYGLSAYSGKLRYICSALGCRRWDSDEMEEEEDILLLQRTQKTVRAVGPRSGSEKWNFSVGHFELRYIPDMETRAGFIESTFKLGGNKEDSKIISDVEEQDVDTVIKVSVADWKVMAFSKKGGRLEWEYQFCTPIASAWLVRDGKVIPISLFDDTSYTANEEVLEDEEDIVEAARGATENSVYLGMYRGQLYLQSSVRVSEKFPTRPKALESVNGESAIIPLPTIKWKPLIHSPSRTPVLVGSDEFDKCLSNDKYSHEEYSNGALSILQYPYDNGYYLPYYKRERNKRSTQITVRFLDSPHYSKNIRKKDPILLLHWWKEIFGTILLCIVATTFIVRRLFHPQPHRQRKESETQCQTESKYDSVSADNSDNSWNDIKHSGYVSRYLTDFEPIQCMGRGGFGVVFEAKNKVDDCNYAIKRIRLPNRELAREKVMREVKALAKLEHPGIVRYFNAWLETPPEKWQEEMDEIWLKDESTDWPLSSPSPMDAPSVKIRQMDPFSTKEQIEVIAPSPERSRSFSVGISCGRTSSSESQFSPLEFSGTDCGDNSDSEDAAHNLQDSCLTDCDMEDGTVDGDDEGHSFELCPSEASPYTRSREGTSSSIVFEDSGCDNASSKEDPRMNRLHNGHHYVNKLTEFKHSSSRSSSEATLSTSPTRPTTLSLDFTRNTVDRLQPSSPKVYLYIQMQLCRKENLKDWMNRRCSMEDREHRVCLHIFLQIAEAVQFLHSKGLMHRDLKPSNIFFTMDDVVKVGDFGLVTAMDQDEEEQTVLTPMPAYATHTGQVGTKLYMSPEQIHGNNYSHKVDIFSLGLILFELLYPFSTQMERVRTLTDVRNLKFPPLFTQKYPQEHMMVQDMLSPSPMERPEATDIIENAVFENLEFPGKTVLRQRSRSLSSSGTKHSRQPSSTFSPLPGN
Procedure, shortened: (§3)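 ATF4 or CHOP mRNA measured by qRT-PCR in INS-1 cells treated with Tm 0.1 µg/mL ± compound 20 µM or DMSO for the indicated times. Expressed as fold-increase over untreated control; means of 3 replicate wells, representative of 3 independent experiments, SD.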

[6] = target: T2, Eukaryotic translation initiation factor 2-alpha kinase 3 (Rattus norvegicus); assay: Inhibition of PERK pathway in rat INS-1 cells assessed as reduction in tunicamycin induced CHOP mRNA levels at 20 uM after 2 to 24 hrs by qRT-PCR method; type: cell-based; procedure, shortened: as §3
[7] = target: T2, Eukaryotic translation initiation factor 2-alpha kinase 3 (Rattus norvegicus); assay: Inhibition of PERK pathway in rat INS-1 cells assessed as reduction in tunicamycin induced ATF4 protein levels at 20 uM after 2 to 24 hrs by Western blot analysis; type: cell-based; procedure, shortened: as §1

COc1ccc(CNc2nc(N3CCCCC3CO)nc3ccccc23)cc1 (racemic)
active: Activity (Beta-TC6) Dose-dependent effect | Activity (INS1 [1]) | Activity (INS1 [2]) | Activity (INS1 [3]) | inhibition [4] | inhibition [5] | inhibition [6] | inhibition [7]

Reference: ChEMBL document CHEMBL4428057, “Discovery, Synthesis, and Evaluation of 2,4-Diaminoquinazolines as a Novel Class of Pancreatic β-Cell-Protective Agents against Endoplasmic Reticulum (ER) Stress” (J Med Chem, 2016)
